This note sets out measurements from ChEMBL document CHEMBL4411287, “Discovery and optimization of a series of 3-substituted indazole derivatives as multi-target kinase inhibitors for the treatment of lung squamous cell carcinoma” (Eur J Med Chem, 2019).

A short description of data set [1]: Tmax in ICR(CD-1) mouse at 10 mg/kg, po administered via gavage by triple quadrupole mass spectrometric analysis. Format: ADME, organism-based. Particulars: in vivo. In a few lines: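 Dosed by gavage at 1 mg/mL in 1% Tween80/water to male ICR mice, 18-22 g, n=3. Blood taken at 0.25, 0.5, 1, 2, 4, 8 and 24 h. Plasma precipitated with methanol:acetonitrile (1:1) containing internal standard, then UPLC-MS/MS on a C18 column with an ammonium acetate/formic acid–acetonitrile gradient. Tmax read directly from the data; MRT calculated per animal from concentration–time curves.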

Data set [2] addresses Fibroblast growth factor receptor 2 (Homo sapiens) (UniProt P21802). In words: Inhibition of FGFR2 (unknown origin) at 1000 nM relative to control. In a few lines: (§1)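 Purified recombinant kinase domains run in ELISA on precoated poly(Glu,Tyr) 4:1 (20 µg/mL) with 10 µM ATP in 50 mM HEPES pH 7.4, 50 mM MgCl2, 0.5 mM MnCl2, 0.2 mM Na3VO4, 1 mM DTT; 1% DMSO control; 60 min at 37 °C. Phosphotyrosine read by PY99 antibody, HRP anti-mouse IgG, OPD/H2O2 at 490 nm; inhibition = [1−A490/A490control]×100%; two separate experiments.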

Data set [3] has as its target Fibroblast growth factor receptor 3 (Homo sapiens) (UniProt P22607). As to the kind of experiment: Inhibition of FGFR3 (unknown origin) at 1000 nM relative to control. In a few lines: as §1
In data set [4] the target is Platelet-derived growth factor receptor alpha (Homo sapiens) (UniProt P16234). In words: Inhibition of PDGFR-alpha (unknown origin) at 1000 nM relative to control. In a few lines: as §1
Data set [5] deals with Hepatocyte growth factor receptor (Homo sapiens) (UniProt P08581). In words: Inhibition of c-Met (unknown origin) at 100 nM relative to control. In a few lines: (§2)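 ELISA with purified recombinant kinase on plates precoated with poly(Glu,Tyr) 4:1 at 20 µg/mL. ATP 10 µM in HEPES pH 7.4 buffer with MgCl2, MnCl2, Na3VO4 and DTT. Run 60 min at 37 °C. Detected with anti-phosphotyrosine PY99, HRP secondary antibody and o-phenylenediamine, read at 490 nm. Inhibition % = [1 − A490/A490 control]×100. 1% DMSO as negative control.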

For data set [6], the target named is Cyclin-dependent kinase 1 (Homo sapiens) (UniProt P06493). As to the kind of experiment: Inhibition of CDK1 (unknown origin) at 100 nM relative to control.
The target in data set [7] is Mitogen-activated protein kinase 3 (Homo sapiens) (UniProt P27361). As to the kind of experiment: Inhibition of ERK1 (unknown origin) at 100 nM relative to control.
Data set [8] deals with Platelet-derived growth factor receptor alpha (Homo sapiens) (UniProt P16234). In words: Inhibition of PDGFR-alpha (unknown origin) at 100 nM relative to control. In a few lines: as §1
In data set [9] the target is Vascular endothelial growth factor receptor 1 (Homo sapiens) (UniProt P17948). In words: Inhibition of VEGFR1 (unknown origin) at 100 nM relative to control. In a few lines: as §2
For data set [10], the target named is Vascular endothelial growth factor receptor 2 (Homo sapiens) (UniProt P35968). As to the kind of experiment: Inhibition of VEGFR2 (unknown origin) at 100 nM relative to control. In a few lines: as §2
Data set [11] concerns the target Proto-oncogene tyrosine-protein kinase Src (Homo sapiens) (UniProt P12931). In words: Inhibition of c-Src (unknown origin) at 10 nM relative to control. In a few lines: as §2
Data set [12] deals with Fibroblast growth factor receptor 2 (Homo sapiens) (UniProt P21802). In words: Inhibition of FGFR2 (unknown origin) at 10 nM relative to control. In a few lines: as §1
In data set [13] the test system is T1, Discoidin domain-containing receptor 2 (Homo sapiens), Q16832 [I638F].
T1 sequence (whole entry): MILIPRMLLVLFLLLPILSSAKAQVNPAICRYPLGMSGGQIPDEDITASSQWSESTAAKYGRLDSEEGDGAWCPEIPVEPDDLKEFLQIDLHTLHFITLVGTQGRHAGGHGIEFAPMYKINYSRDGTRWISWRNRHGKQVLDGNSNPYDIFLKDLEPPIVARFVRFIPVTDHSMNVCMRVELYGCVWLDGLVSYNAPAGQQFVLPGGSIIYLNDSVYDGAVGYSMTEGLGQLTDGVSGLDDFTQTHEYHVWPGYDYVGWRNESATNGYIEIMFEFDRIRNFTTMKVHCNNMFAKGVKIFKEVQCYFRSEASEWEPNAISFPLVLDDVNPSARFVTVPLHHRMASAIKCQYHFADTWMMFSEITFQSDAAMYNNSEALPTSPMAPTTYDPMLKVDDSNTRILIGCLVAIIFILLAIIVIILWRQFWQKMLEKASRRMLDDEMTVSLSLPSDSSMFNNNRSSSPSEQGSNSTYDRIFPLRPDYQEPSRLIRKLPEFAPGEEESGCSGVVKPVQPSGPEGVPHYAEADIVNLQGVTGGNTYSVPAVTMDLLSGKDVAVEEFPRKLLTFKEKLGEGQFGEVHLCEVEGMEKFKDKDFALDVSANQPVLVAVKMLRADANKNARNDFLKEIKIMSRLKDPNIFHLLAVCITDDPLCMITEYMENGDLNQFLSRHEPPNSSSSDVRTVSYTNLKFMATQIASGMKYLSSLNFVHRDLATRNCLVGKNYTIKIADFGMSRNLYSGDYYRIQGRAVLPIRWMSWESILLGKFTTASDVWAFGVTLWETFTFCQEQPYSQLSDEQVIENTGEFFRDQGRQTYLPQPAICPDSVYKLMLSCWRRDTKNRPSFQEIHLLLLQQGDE
In words: Inhibition of DDR2 I638F mutant in human NCI-H2286 cells assessed as decrease in AKT phosphorylation at […] after 2 hrs by Western blot analysis. In kind it is cell-based. In a few lines: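 NCI-H2286 cells exposed to compound for 2 h at 37 °C and lysed in SDS sample buffer. Lysates run on 10% SDS-PAGE and blotted to nitrocellulose. Membranes probed for phospho- and total DDR2, ERK and Akt, with GAPDH as loading control, and detected by HRP secondary antibody and enhanced chemiluminescence.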
In general terms: A western blot detects proteins with antibodies after separation by electrophoresis.

The test system of a further data set is NCI-H2286. In words: Antitumor activity against human NCI-H2286 cells xenografted in SCID mouse assessed as tumor growth inhibition at 10 mg/kg, po qd for 10 consecutive days relative to control. As to conditions: read-out: TGI. In kind it is functional. In a few lines: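 NCI-H2286 xenograft established by s.c. fragment implantation. At 100-150 mm³ mice were randomized (vehicle n=10, treated n=5) and given compound orally once daily for 10 days. Tumour volume = length×width²/2, measured twice weekly. TGI taken on the final day from change in volume relative to vehicle, with Student's t-test.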
On the technique in general: Xenograft models place foreign cells or tissue in a host animal.

Activity calls are given as the source filed them. The calls are words filed in the database; no cut-off is given here.

Sequence of Platelet-derived growth factor receptor alpha (Homo sapiens) (P16234 whole entry): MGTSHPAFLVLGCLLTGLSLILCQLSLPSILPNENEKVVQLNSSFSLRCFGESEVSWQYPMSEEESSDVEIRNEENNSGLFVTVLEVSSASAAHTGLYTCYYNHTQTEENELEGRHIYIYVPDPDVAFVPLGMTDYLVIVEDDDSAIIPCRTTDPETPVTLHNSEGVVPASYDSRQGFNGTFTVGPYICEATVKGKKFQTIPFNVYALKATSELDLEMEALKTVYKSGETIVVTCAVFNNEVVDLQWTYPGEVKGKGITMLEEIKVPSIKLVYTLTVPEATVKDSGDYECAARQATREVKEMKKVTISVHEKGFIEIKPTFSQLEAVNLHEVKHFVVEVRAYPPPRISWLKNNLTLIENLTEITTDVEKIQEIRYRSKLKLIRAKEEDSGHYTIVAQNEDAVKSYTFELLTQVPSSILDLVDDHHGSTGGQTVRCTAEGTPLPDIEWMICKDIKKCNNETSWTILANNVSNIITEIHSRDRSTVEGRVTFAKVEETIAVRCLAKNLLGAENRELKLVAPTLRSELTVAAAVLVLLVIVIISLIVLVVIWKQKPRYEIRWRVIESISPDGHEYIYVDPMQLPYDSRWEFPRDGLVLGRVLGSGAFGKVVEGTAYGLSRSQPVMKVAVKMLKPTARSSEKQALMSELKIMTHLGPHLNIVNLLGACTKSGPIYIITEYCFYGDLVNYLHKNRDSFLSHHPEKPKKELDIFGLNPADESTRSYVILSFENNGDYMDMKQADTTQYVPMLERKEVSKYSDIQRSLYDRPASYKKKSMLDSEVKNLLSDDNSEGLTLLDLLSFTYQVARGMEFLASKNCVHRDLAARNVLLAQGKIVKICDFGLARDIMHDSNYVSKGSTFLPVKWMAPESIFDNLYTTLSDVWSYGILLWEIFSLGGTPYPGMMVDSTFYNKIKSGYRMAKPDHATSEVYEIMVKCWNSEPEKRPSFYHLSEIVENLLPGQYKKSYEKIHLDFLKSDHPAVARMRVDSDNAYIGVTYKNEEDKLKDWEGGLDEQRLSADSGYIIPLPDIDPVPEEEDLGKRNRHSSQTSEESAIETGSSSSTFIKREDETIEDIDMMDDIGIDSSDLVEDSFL
Sequence of Fibroblast growth factor receptor 2 (Homo sapiens) (P21802 22-821 limits assumed): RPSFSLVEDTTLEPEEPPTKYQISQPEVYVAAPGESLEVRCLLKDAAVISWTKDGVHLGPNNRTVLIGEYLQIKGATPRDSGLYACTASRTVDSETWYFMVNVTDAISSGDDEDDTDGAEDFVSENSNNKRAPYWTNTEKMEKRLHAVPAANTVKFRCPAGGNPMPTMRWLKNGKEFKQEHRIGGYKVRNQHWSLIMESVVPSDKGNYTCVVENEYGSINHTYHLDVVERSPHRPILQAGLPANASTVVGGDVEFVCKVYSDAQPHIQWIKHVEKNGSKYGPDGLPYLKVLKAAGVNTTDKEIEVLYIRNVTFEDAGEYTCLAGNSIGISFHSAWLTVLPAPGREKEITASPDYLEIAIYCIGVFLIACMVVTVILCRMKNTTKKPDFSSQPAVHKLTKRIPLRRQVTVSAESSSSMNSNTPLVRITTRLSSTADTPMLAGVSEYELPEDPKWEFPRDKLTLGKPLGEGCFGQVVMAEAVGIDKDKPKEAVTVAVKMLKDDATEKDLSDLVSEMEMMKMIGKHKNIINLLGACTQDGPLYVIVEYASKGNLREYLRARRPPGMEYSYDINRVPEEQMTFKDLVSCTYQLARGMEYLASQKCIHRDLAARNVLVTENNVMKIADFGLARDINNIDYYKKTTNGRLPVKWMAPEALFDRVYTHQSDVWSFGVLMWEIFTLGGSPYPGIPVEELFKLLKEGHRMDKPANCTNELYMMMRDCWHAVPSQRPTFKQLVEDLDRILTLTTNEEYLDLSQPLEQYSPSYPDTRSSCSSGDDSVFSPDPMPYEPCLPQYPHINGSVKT
Sequence of Cyclin-dependent kinase 1 (Homo sapiens) (P06493 whole entry, looked up): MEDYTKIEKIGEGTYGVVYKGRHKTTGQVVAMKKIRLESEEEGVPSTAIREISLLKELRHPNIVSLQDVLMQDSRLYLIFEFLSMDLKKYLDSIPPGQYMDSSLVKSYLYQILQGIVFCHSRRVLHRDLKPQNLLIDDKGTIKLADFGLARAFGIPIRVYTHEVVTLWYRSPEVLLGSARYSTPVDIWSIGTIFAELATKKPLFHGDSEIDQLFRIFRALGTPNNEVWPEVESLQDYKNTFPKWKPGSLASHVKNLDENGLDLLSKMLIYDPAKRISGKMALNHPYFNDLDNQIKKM
Sequence of Vascular endothelial growth factor receptor 1 (Homo sapiens) (P17948 whole entry): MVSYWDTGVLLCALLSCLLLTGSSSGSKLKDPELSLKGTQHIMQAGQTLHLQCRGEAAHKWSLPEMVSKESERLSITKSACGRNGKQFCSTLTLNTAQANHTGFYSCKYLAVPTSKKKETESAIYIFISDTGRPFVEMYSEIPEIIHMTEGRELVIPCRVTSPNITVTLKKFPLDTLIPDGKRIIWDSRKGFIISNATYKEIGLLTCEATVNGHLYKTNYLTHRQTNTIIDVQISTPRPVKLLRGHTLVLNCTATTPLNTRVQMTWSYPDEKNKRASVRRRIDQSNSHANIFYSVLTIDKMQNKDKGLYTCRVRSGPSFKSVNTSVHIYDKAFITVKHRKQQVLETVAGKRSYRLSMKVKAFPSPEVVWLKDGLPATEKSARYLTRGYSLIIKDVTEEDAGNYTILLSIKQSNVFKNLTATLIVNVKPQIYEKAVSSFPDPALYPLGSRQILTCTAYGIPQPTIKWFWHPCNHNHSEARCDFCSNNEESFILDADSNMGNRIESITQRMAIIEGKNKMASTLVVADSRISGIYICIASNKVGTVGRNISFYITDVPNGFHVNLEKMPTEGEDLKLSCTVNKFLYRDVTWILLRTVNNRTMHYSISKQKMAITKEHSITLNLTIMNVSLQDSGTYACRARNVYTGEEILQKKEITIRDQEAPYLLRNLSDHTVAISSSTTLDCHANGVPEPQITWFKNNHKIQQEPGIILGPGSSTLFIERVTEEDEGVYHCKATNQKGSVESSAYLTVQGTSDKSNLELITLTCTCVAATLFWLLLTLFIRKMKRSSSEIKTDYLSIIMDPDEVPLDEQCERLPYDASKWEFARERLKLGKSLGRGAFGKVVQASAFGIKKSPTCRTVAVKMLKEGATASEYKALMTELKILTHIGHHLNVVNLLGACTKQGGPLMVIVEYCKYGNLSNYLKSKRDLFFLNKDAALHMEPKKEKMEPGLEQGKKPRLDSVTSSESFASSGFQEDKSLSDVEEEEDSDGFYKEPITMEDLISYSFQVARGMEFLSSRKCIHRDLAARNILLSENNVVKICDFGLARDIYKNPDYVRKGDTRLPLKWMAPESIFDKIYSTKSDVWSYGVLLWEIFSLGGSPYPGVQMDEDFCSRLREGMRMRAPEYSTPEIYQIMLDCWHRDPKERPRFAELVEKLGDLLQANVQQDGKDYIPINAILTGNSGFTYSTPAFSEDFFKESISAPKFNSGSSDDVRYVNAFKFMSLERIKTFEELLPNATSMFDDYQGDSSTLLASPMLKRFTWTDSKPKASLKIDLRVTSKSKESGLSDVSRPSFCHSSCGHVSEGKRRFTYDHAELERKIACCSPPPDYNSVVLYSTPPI
Sequence of Proto-oncogene tyrosine-protein kinase Src (Homo sapiens) (P12931 2-536 limits assumed): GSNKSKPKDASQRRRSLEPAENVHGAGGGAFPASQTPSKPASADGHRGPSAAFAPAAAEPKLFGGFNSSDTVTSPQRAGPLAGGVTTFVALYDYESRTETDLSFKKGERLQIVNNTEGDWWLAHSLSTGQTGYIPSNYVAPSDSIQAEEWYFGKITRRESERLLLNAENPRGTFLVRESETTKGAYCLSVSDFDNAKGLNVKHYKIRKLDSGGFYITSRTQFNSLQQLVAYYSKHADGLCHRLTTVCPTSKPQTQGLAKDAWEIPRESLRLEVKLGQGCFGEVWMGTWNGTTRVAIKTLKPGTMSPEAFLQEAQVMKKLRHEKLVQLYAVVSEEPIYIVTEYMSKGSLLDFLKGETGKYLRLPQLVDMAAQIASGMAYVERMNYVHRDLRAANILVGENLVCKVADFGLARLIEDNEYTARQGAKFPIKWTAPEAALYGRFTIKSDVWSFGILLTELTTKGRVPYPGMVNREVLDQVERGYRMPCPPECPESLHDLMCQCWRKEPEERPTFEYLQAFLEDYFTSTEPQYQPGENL
Sequence of Mitogen-activated protein kinase 3 (Homo sapiens) (P27361 whole entry): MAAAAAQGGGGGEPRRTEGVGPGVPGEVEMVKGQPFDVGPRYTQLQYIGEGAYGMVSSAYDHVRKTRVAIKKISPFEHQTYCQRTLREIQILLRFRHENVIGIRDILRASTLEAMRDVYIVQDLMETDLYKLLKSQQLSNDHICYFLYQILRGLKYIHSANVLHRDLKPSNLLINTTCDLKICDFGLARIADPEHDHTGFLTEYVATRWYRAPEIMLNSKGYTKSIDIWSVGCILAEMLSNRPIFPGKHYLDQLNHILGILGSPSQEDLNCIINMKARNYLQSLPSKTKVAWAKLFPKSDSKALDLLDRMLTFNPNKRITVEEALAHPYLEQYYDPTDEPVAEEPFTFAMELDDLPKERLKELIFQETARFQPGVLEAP

With `Cc1ccc(C(=O)Nc2cccc(C(F)(F)F)c2)cc1-c1ccc2c(-c3cnn(C4CC4)c3)n[nH]c2c1`, the Tmax in data set [1] was 2 h. Moreover, the inhibition in [2] amounted to 100%; in data set [3], 94.2%; in data set [4], 100%; in data set [5] it was 0.3%; in data set [6], 1.4%; in [7], 0.6%. Moreover, the inhibition in data set [8] stood at 75.7%; in data set [9], 46.8%; in data set [10], 99.2%; in data set [11], 64.5%; in [12], 67.8%. For the same compound, in [13], the inhibition entry is “Active”. Also, the inhibition in vivo at 10 mg/kg in the data set on NCI-H2286 was 82.8%.

Broadly, the Tmax is the time from dosing to the highest level. Broadly, the inhibition is the percentage by which the read-out fell short of the control.
